Sampled rows, rich in hits. Any-hit rate of the full collection: about 5.9%.
T cruzi growth-1 – T. cruzi proliferation inhibition; inhibition, % at 8.34 µM; AID 624255; T. cruzi beta-gal in NIH3T3, GalScreen luminescence, 90 h; 5.9% of 77,000 active;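 active = mean inhibition above about 93%, with at least 55% of replicates each passing it, limit read from the data, passing the limit was not always enough; inconclusive = only one of those two conditions holds; inactive = neither condition holds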
Pf Dd2 inh – blocks growth of Plasmodium falciparum Dd2 parasites; activity change, % at 10 µM; P. falciparum Dd2 growth, SYBR Green, 72 h; active compounds read low; AID 1159554; 2.3% of 94,000 active; in the data active = activity change below about -80%; inconclusive = no clear call, values can overlap the other calls
GASC1 inh – blocks human GASC-1 (KDM4C) demethylase activity; Q9H3R0; GST-KDM4C 2-372, H3K9me3 peptide, LANCE TR-FRET; inhibition, % at 12.5 µM; 0.15% of 96,000 active; AID 720574;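 active = mean replicate inhibition above about 25%, with at least 55% of replicates also reaching it, limit read from the data, passing the limit was not always enough; inconclusive = only one of those two conditions met; inactive = neither condition met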
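Material: N-terminal GST-fused human GASC-1 (KDM4C) fragment, residues 2-372. Input: 10 nM enzyme. Incubation: enzyme reaction 30 min, then detection 60 min, both room temperature. Doses: one test concentration per compound. Read-out basis: inhibition from TR-FRET ratio decrease. Detection: LANCE TR-FRET, excitation 340 nm, emissions 618 and 671 nm.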
IDH1 mut inh – IDH1 R132H (human) inhibition; O75874; IDH1 R132H reductase, diaphorase/resazurin fluorescence, 60 min; AID 624101; inhibition, % at 10 µM; 0.18% of 70,000 active; in the data active = inhibition above about 34%; inconclusive = no clear call, values can overlap the other calls; inactive = below about 11%;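 note: 0% = DMSO and 100% = no enzyme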
Target sequence (O75874 whole entry R132H): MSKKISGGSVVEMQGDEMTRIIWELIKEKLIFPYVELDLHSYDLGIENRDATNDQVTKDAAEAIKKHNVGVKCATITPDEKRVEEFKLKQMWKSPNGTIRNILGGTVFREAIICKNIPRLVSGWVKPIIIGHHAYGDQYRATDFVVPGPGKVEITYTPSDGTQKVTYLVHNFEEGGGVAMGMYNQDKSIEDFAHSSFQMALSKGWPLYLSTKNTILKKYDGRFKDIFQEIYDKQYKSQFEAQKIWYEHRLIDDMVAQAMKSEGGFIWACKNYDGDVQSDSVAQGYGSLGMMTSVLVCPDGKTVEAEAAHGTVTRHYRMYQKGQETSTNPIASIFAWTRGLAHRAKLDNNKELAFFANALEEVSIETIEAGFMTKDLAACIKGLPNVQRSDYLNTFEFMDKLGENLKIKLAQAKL
T cruzi growth-2 – blocks T. cruzi growth in NIH3T3 host cells | 72% of 5,600 active | shares compounds with T cruzi growth-1 | inhibition, % at 8.35 µM | T. cruzi beta-gal in NIH3T3, GalScreen luminescence, 90 h;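 active = mean replicate inhibition above about 95% and at least 55% of replicates individually reaching it, limit read from the data; inconclusive = only one of the two criteria is met; inactive = neither criterion is met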
T cruzi growth-3 – blocks T. cruzi growth in NIH3T3 host cells; inhibition, % at 2.09 µM; 21% of 5,600 active; T. cruzi beta-gal in NIH3T3, GalScreen luminescence, 90 h; AID 651740; shares compounds with T cruzi growth-1;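 active = mean inhibition above about 95%, with at least 55% of replicates also reaching it, limit read from the data; inconclusive = meets just one of the two conditions; inactive = meets neither condition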;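 note: plate controls were neutral control median for no effect and positive control median for full effect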
3T3 cytotox – kills mouse NIH/3T3 fibroblasts; shares compounds with T cruzi growth-1; NIH/3T3 viability, CellTiter-Glo ATP luminescence, 90 h; cytotoxicity (signal decrease), % at 8.35 µM; 14% of 5,600 active;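 active = mean signal decrease across replicates above about 35% based on untreated-well scatter, with enough replicates individually passing, limit read from the data; inconclusive = no rule stated though some were filed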;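 note: 0% = median of neutral control wells and 100% = median of positive control wells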
3T3 cytotox 2 – NIH/3T3 (mouse) viability loss | shares compounds with T cruzi growth-1 | NIH/3T3 viability, CellTiter-Glo ATP luminescence, 90 h | inhibition, % at 24.9 µM | 56% of 5,600 active;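 active = mean loss of cell viability signal at or above a set limit, and enough replicates individually reaching it; inconclusive = meets only the mean limit or only the replicate share; inactive = meets neither condition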;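 note: 0% = median of neutral control wells and 100% = median of positive control wells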
Numbers without * were called inactive; ? = inconclusive; . = not tested or not shown.

SMILES	T cruzi growth-1	Pf Dd2 inh	GASC1 inh	IDH1 mut inh	T cruzi growth-2	T cruzi growth-3	3T3 cytotox	3T3 cytotox 2
CS(=O)(=O)N(CC(=O)Nc1ccc(I)cc1)C1CCCCC1	.	.	.	-1	.	.	.	.
C[C@@H](O)C#Cc1ccc([C@H]2[C@H]3CN(C(=O)c4ccncc4)CCCCN3[C@H]2CO)cc1	?	-5	0	.	?	-7	7	13
C[C@@H]1CCCCO[C@@H](CN(C)C(=O)C2CCCCC2)[C@@H](C)CN([C@H](C)CO)C(=O)c2cc(NC(=O)Nc3ccc(F)cc3)ccc2O1	12	-49	1	.	.	.	.	.
CN(C)CC#Cc1ccc([C@@H]2[C@H](CO)N3CCCCN(C(=O)Nc4ccccc4F)C[C@@H]23)cc1	102*	-40	4	.	?	93	-8	39*
Cc1cccc(-c2ccc([C@@H]3[C@@H](CO)N4CCCCN(Cc5cncnc5)C[C@@H]34)cc2)c1	43	13	0	.	.	.	.	.
CC(C)CC#Cc1ccc2c(c1)O[C@H](CN(C)Cc1cccnc1)[C@@H](C)CN([C@@H](C)CO)S2(=O)=O	100*	.	1	22	93	102*	13	104*
C[C@H](CO)N1C[C@H](C)[C@@H](CN(C)Cc2ccc(C(F)(F)F)cc2)OCCCC[C@H](C)Oc2ccc(NC(=O)Nc3cccc4ccccc34)cc2C1=O	?	14	-3	-2	99*	107*	23	4
COc1cccc(NC(=O)N(C)C[C@@H]2Oc3cc(-c4ccccc4OC)ccc3S(=O)(=O)N([C@H](C)CO)C[C@H]2C)c1	.	-18	1	.	.	.	.	.
CCC(Sc1nnc(-c2ccc(NC(C)=O)cc2)n1C)C(=O)Nc1ccc(Cl)cc1 (configuration not stated)	.	.	.	0	.	.	.	.
C[C@H]1CN([C@@H](C)CO)C(=O)c2cccc(NC(=O)c3ccncc3)c2O[C@H]1CN(C)Cc1ccc2c(c1)OCO2	97*	-2	1	0	108*	86	3	?
C[C@H]1CCCCO[C@@H](CN(C)S(=O)(=O)c2cccs2)[C@@H](C)CN([C@@H](C)CO)C(=O)c2cc(NC(=O)Nc3ccc4c(c3)OCO4)ccc2O1	111*	-64	1	.	111*	48	14	10
CCCc1cc(=S)sc(N)n1	.	.	.	4	.	.	.	.
CN(C)CCCN1C(=O)C(=O)C(C(=O)c2cccs2)C1c1ccco1 (configuration not stated)	.	.	.	-1	.	.	.	.
Cc1noc(C)c1S(=O)(=O)N(C)C[C@@H]1OCCCC[C@@H](C)Oc2ccc(NC(=O)Nc3cccc4ccccc34)cc2C(=O)N([C@H](C)CO)C[C@H]1C	109*	-82*	-9	1	110*	100*	-7	?
Cc1ccc(-c2cnc3c(c2)C(=O)N([C@@H](C)CO)C[C@H](C)[C@@H](CN(C)CC2CCCC2)O3)cc1	103*	-69	-2	-1	108*	43	?	105*
CN(C)C(=O)c1cccc(-c2ccc3c(c2)[C@@H]2[C@@H](CCN2S(=O)(=O)c2cn(C)cn2)[C@H](CO)N3)c1	?	29	-2	.	96*	66	-11	-23
O=C(C[C@H]1CC[C@H]2[C@@H](COC[C@H](O)CN2Cc2ccc3c(c2)OCO3)O1)Nc1ccc(-c2ccccc2)cc1	104*	-7	0	.	98*	52	27	57*
C[C@@H]1CCCCO[C@H](CN(C)C(=O)Cc2ccccc2)[C@@H](C)CN([C@@H](C)CO)C(=O)c2cc(N(C)C)ccc2O1	97*	-22	0	-2	46	27	-40	-13
O=C(CSc1n[nH]c(-c2ccncc2)n1)Nc1sc2c(c1C(=O)Nc1ccccc1)CCCC2	.	.	.	0	.	.	.	.
CC(C)NC(=O)N1CCCCN2[C@H](CO)[C@@H](c3ccc(C#Cc4ccccc4F)cc3)[C@H]2C1	112*	7	-1	.	100*	85	20	103*
CCCN(C)C[C@@H]1Oc2cc(C#Cc3ccc(F)cc3)ccc2S(=O)(=O)N([C@@H](C)CO)C[C@@H]1C	85*	-64	3	0	109*	?	?	106*
Cc1ccc(S(=O)(=O)Nc2ccc3c(c2)C(=O)N([C@@H](C)CO)C[C@@H](C)[C@H](CN(C)S(=O)(=O)c2ccc(C)cc2)OCCCC[C@H](C)O3)cc1	?	-64	-3	.	106*	69	6	58*
COc1cccc(S(=O)(=O)N(C)C[C@@H]2Oc3ncc(C#Cc4ccc(F)cc4)cc3C(=O)N([C@H](C)CO)C[C@@H]2C)c1	108*	-54	-6	-4	103*	63	22	12
CN1c2ccc(C3=CCCCC3)cc2[C@@H]2[C@@H](CCN2S(=O)(=O)c2ccc(F)cc2)[C@H]1CO	71	-14	0	.	.	.	.	.
CN(CC(N)=O)S(=O)(=O)c1ccc2ccccc2c1	.	.	.	0	.	.	.	.
C[C@H](CO)N1C[C@H](C)[C@H](CN(C)CC2CC2)OCCCC[C@H](C)Oc2ccc(NC(=O)Nc3ccccc3)cc2C1=O	98*	-77	10	-2	104*	63	16	17
O=C(C[C@H]1CC[C@@H]2[C@H](COC[C@H](O)CN2Cc2ccc3c(c2)OCO3)O1)Nc1ccccc1	50	-2	2	.	.	.	.	.
COc1ccc(S(=O)(=O)N(C)C[C@@H]2OCCCC[C@@H](C)Oc3ccc(NC(=O)C4CCCCC4)cc3C(=O)N([C@@H](C)CO)C[C@H]2C)cc1	106*	-69	0	1	107*	40	9	21
COC(=O)c1c(NC(=O)CN2C(=O)c3ccccc3C2=O)sc(C)c1-c1ccccc1	.	.	.	0	.	.	.	.

Assay outcomes as filed in PubChem.
